Molecules are shown by their SMILES.

Assay [1] deals with T1, D(4) dopamine receptor (Homo sapiens, UniProt P21917).
T1 sequence (P21917 whole entry): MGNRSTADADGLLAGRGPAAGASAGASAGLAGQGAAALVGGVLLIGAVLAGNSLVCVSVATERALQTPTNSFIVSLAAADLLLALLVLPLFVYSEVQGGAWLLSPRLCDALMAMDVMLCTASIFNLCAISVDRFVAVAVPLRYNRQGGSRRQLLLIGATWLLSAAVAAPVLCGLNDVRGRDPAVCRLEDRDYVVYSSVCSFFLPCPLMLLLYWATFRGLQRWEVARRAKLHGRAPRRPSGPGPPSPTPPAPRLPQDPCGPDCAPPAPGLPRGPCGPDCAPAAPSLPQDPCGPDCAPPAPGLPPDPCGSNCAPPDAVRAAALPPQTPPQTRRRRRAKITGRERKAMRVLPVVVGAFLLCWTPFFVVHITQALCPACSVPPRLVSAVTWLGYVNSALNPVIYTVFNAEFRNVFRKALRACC
The assay can be described thus: Displacement of [3H]-YM-09151-2 from human D4 receptor after 120 mins by liquid scintillation counting.

For assay [2], the target named is T2, 5-hydroxytryptamine receptor 1A (Rattus norvegicus, UniProt P19327).
T2 sequence (P19327 whole entry): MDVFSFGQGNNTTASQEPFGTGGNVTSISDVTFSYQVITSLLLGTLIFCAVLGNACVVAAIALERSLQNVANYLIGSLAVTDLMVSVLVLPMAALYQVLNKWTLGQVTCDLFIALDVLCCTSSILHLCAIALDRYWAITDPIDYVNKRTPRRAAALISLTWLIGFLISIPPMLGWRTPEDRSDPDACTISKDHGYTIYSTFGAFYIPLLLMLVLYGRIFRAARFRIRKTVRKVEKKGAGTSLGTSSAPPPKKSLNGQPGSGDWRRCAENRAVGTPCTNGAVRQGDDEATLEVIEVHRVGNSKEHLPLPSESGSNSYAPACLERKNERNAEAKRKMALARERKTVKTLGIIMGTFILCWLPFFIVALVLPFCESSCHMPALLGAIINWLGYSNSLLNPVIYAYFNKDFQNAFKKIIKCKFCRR
The assay can be described thus: Displacement of [3H]-8-OH-DPAT from 5HT1A receptor in rat brain hippocampal membranes after 15 mins by liquid scintillation counting. The format is cell membranes, Membrane. The method, boiled down:
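Hippocampal membranes, 40 µg protein, incubated with 1 nM [3H]-8-OH-DPAT at 37 °C for 15 min under yellow light. Buffer was 50 mM Tris-HCl pH 7.4 with 1 mM CaCl2, 1 mM MnCl2 and pargyline. Filters were soaked in 0.5% polyethyleneimine. IC50 came from nonlinear regression fitted with one or two sites. Ki by Cheng-Prusoff, using Kd from saturation experiments.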

In assay [3] the target is T3, Alpha-1B adrenergic receptor (Rattus norvegicus, UniProt P15823).
T3 sequence (P15823 whole entry): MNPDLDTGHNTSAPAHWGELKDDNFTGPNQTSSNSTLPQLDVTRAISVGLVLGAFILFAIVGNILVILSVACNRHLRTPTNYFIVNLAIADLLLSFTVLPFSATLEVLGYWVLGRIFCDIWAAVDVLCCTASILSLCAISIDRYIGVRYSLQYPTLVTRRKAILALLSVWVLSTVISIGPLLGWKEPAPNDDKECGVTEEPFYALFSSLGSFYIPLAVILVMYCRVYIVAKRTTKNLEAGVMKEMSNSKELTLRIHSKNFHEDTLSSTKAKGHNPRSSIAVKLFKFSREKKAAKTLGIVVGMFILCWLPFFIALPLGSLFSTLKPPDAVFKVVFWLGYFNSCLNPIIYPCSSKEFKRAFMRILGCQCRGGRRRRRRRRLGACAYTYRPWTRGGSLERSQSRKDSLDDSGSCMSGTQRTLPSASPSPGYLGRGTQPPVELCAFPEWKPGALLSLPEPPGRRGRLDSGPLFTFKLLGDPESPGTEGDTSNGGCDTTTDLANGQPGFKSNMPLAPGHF
The experiment in a line: Displacement of [3H]-[…] from alpha1B adrenoreceptor in rat liver membranes after 45 mins by liquid scintillation counting. The format is cell membranes, Membrane. (In general: Displacement assays read how much labelled ligand stays bound in the presence of the test substance.)

For assay [4], the target named is 5-hydroxytryptamine receptor 2A (Rattus norvegicus, UniProt P14842). The assay can be described thus: Displacement of [3H]-ketanserin from 5HT2A receptor in rat brain cortical membranes after 15 mins by liquid scintillation counting. The class given is cell membranes, Membrane.
5-hydroxytryptamine receptor 2A, sequence (P14842 whole entry): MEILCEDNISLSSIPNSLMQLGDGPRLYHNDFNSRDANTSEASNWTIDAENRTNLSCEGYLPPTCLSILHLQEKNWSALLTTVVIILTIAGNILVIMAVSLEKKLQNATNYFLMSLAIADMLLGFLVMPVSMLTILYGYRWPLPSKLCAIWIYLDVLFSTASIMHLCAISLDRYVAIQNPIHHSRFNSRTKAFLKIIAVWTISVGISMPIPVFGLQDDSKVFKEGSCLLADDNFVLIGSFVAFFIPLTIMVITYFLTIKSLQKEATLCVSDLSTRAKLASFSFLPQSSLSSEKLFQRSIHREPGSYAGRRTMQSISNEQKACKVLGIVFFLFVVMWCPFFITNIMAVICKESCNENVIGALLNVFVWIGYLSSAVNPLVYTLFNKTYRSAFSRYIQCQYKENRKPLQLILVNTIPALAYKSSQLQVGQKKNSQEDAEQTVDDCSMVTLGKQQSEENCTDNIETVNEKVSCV

Consider `Clc1ccc(-n2cc(CCCN3CCN(c4ccccc4)CC3)cn2)cc1`, for which the Ki in assay [1] was 330 nM; in assay [2] it was 180 nM; in assay [3], 700 nM; in assay [4], 600 nM.

In the case of `Clc1ccc(-n2cc(COCCN3CCN(c4ccccc4)CC3)cn2)cc1`, the Ki in assay [1] is 100 nM; in assay [2], 110 nM; in assay [3], 850 nM; in assay [4] it was 2490 nM.

With `Clc1ccc(-n2cc(COCCCN3CCN(c4ccccc4)CC3)cn2)cc1`, the Ki in assay [1] was 1500 nM; in assay [2], 310 nM; in assay [3], 400 nM; in assay [4] it was 650 nM.

Regarding `Clc1ccc(-n2cc(CCCCCN3CCN(c4ccccc4)CC3)cn2)cc1`, the Ki in assay [1] turned out to be 1180 nM; in assay [2], 160 nM; in assay [3], 380 nM; in assay [4] it was 950 nM.

As for `Clc1ccc(-n2cc(CCCCN3CCN(c4ccccc4)CC3)cn2)cc1`, the Ki turned out to be 800 nM in assay [1], 90 nM in assay [2], 570 nM in assay [3] and 650 nM in assay [4].

For the compound `Clc1ccc(-n2cc(CN3CCN(c4ccccc4)CC3)cn2)cc1`, the Ki came to 180 nM in assay [1], 220 nM in assay [2], 2600 nM in assay [3] and 6910 nM in assay [4].

As usually defined, the Ki is the equilibrium dissociation constant of an inhibitor or competing ligand from its target. Low readings indicate tighter binding, high ones weaker binding.

Source of the values: ChEMBL document CHEMBL2412990, “Synthesis and pharmacological evaluation of new N-phenylpiperazine derivatives designed as homologues of the antipsychotic lead compound LASSBio-579” (Eur J Med Chem, 2013).
